Laboratory results as given in ChEMBL document CHEMBL2029303, “Syntheses and biological studies of novel spiropiperazinyl oxazolidinone antibacterial agents using a spirocyclic diene derived acylnitroso Diels-Alder reaction” (Bioorg Med Chem, 2012).
≈ marks a conversion by molar mass, not a printed value. Calls of active or inactive are those of the source. No cut-off for these calls is given here.

Legend:
[1] = test system: Mycobacterium tuberculosis; experiment: Antimycobacterial activity against Mycobacterium tuberculosis H37Rv grown in glycerol-alanine-salts media; format: functional
[2] = test system: Mycobacterium tuberculosis; experiment: Antimycobacterial activity against Mycobacterium tuberculosis H37Rv grown in iron-deficient glycerol-alanine-salts media; format: functional
[3] = test system: Staphylococcus aureus; experiment: Antibacterial activity against methicillin-resistant Staphylococcus aureus ATCC 700699 in presence of 50% human serum; format: functional
Summary of the method: (§1)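 MIC assay run with 50% mouse or human serum added to gauge protein-binding effect. Fold shift is calculated as the MIC with serum over the MIC without serum.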

[4] = test system: Bacillus subtilis; experiment: Antibacterial activity against Bacillus subtilis ATCC 6633 at 50 uL of 2 mM solution of compound in 1:9 DMSO/MeOH after 24 hrs by agar diffusion method; format: functional
Summary of the method: (§2)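 Agar diffusion assay against representative Gram-positive and Gram-negative bacteria and Mycobacterium vaccae; the read-out is the diameter of the inhibition zone around the applied compound, measured in mm.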

[5] = Cytotoxicity against human HepG2 cells; format: cell-based
[6] = test system: Mycolicibacterium vaccae; experiment: Antimycobacterial activity against Mycobacterium vaccae IMET 10670 assessed as partial clear inhibition zone at 50 uL of 2 mM solution of compound in 1:9 DMSO/MeOH after 24 hrs by agar diffusion method; format: functional; summary of the method: as §2
[7] = test system: Mycolicibacterium vaccae; experiment: Antimycobacterial activity against Mycobacterium vaccae IMET 10670 at 50 uL of 2 mM solution of compound in 1:9 DMSO/MeOH after 24 hrs by agar diffusion method; format: functional; summary of the method: as §2
[8] = test system: Enterococcus faecalis; experiment: Antibacterial activity against vancomycin-resistant Enterococcus faecalis 1528 at 50 uL of 2 mM solution of compound in 1:9 DMSO/MeOH after 24 hrs by agar diffusion method; format: functional
Summary of the method: (§3)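 Agar diffusion screen; read-out is the diameter of the inhibition zone, in mm.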

[9] = test system: Pseudomonas aeruginosa; experiment: Antibacterial activity against Pseudomonas aeruginosa SG 137 at 50 uL of 2 mM solution of compound in 1:9 DMSO/MeOH after 24 hrs by agar diffusion method; format: functional; summary of the method: as §2
[10] = test system: Bacillus subtilis; experiment: Antibacterial activity against Bacillus subtilis ATCC 6633 assessed as clear inhibition zone at 50 uL of 2 mM solution of compound in 1:9 DMSO/MeOH after 24 hrs by agar diffusion method; format: functional; summary of the method: as §2
[11] = test system: Staphylococcus aureus; experiment: Ratio of MIC methicillin-resistant Staphylococcus aureus ATCC 700699 in presence of 50% human serum to MIC for […]; format: functional; summary of the method: as §1
[12] = test system: Pseudomonas aeruginosa; experiment: Antibacterial activity against Pseudomonas aeruginosa K799/61 at 50 uL of 2 mM solution of compound in 1:9 DMSO/MeOH after 24 hrs by agar diffusion method; format: functional; summary of the method: as §2
[13] = test system: Staphylococcus aureus; experiment: Ratio of MIC methicillin-resistant Staphylococcus aureus ATCC 700699 in presence of 50% mouse serum to MIC for […]; format: functional; summary of the method: as §1
[14] = test system: Staphylococcus aureus; experiment: Antibacterial activity against methicillin-resistant Staphylococcus aureus ATCC 700699 in presence of 50% mouse serum; format: functional; summary of the method: as §1
[15] = test system: Staphylococcus aureus; experiment: Antibacterial activity against Staphylococcus aureus SG 511 at 50 uL of 2 mM solution of compound in 1:9 DMSO/MeOH after 24 hrs by agar diffusion method; format: functional; summary of the method: as §2
[16] = test system: Staphylococcus aureus; experiment: Antibacterial activity against Staphylococcus aureus SG 511 assessed as partial clear inhibition zone at 50 uL of 2 mM solution of compound in 1:9 DMSO/MeOH after 24 hrs by agar diffusion method; format: functional; summary of the method: as §2
[17] = test system: Staphylococcus aureus; experiment: Antibacterial activity against methicillin-sensitive Staphylococcus aureus ATCC 29213; format: functional
[18] = test system: Staphylococcus aureus; experiment: Antibacterial activity against methicillin-resistant Staphylococcus aureus 134/93 at 50 uL of 2 mM solution of compound in 1:9 DMSO/MeOH after 24 hrs by agar diffusion method; format: functional; summary of the method: as §3
[19] = test system: Staphylococcus aureus; experiment: Antibacterial activity against methicillin-resistant Staphylococcus aureus ATCC 700699; format: functional
[20] = test system: Escherichia coli; experiment: Antibacterial activity against Escherichia coli SG 458 at 50 uL of 2 mM solution of compound in 1:9 DMSO/MeOH after 24 hrs by agar diffusion method; format: functional; summary of the method: as §2
[21] = test system: Bacillus subtilis; experiment: Antibacterial activity against Bacillus subtilis ATCC 6633 assessed as partial clear inhibition zone at 50 uL of 2 mM solution of compound in 1:9 DMSO/MeOH after 24 hrs by agar diffusion method; format: functional; summary of the method: as §2
[22] = test system: Staphylococcus aureus; experiment: Antibacterial activity against methicillin-resistant Staphylococcus aureus 134/93 assessed as clear inhibition zone at 50 uL of 2 mM solution of compound in 1:9 DMSO/MeOH after 24 hrs by agar diffusion method; format: functional; summary of the method: as §3
[23] = test system: Enterococcus faecalis; experiment: Antibacterial activity against vancomycin-resistant Enterococcus faecalis 1528 assessed as partial clear inhibition zone at 50 uL of 2 mM solution of compound in 1:9 DMSO/MeOH after 24 hrs by agar diffusion method; format: functional; summary of the method: as §3
[24] = test system: Enterococcus faecalis; experiment: Antibacterial activity against vancomycin-resistant Enterococcus faecalis 1528 assessed as unclear inhibition zone at 50 uL of 2 mM solution of compound in 1:9 DMSO/MeOH after 24 hrs by agar diffusion method; format: functional; summary of the method: as §3
[25] = test system: Mycolicibacterium vaccae; experiment: Antimycobacterial activity against Mycobacterium vaccae IMET 10670 assessed as unclear inhibition zone at 50 uL of 2 mM solution of compound in 1:9 DMSO/MeOH after 24 hrs by agar diffusion method; format: functional; summary of the method: as §2
[26] = test system: Staphylococcus aureus; experiment: Antibacterial activity against Staphylococcus aureus SG 511 assessed as clear inhibition zone at 50 uL of 2 mM solution of compound in 1:9 DMSO/MeOH after 24 hrs by agar diffusion method; format: functional; summary of the method: as §2
[27] = test system: Pseudomonas aeruginosa; experiment: Antibacterial activity against Pseudomonas aeruginosa K799/61 assessed as clear inhibition zone at 50 uL of 2 mM solution of compound in 1:9 DMSO/MeOH after 24 hrs by agar diffusion method; format: functional, organism-based; summary of the method: as §2

Structure (SMILES)	MIC [1]	MIC [2]	diameter of the inhibition zone (DIZ) [4]	diameter of the inhibition zone (DIZ) [6]	diameter of the inhibition zone (DIZ) [8]	diameter of the inhibition zone (DIZ) [9]	diameter of the inhibition zone (DIZ) [10]	diameter of the inhibition zone (DIZ) [12]	diameter of the inhibition zone (DIZ) [15]	diameter of the inhibition zone (DIZ) [18]	diameter of the inhibition zone (DIZ) [20]	other results
CC(C)(C)OC(=O)N1OC2CCC1C21CCN(c2ccc([N+](=O)[O-])cc2F)CC1 (stereo not drawn)	> 128 µM	> 128 µM	–	–	–	–	–	–	–	–	–	–
CC(C)(C)OC(=O)N1OC2CCC1C21CCN(c2ccc(NC(=O)OCc3ccccc3)cc2F)CC1 (stereo not drawn)	> 128 µM	> 128 µM	–	–	–	–	–	–	–	–	–	–
CC(=O)NC[C@H]1CN(c2ccc(N3CCC4(CC3)C3CCC4N(C(=O)OC(C)(C)C)O3)c(F)c2)C(=O)O1 (stereo partly drawn)	24.4 µM	22 µM	25 mm	37 mm	23 mm	0 mm	27 mm	0 mm	18 mm	25 mm	0 mm	MIC [3]: 62 µg/mL; CC50 [5]: > 100 µM; diameter of the inhibition zone (DIZ) [7]: 24 mm; Ratio [11]: 4; Ratio [13]: 2; MIC [14]: 32 µg/mL; diameter of the inhibition zone (DIZ) [16]: 22 mm; MIC [17]: 64 µg/mL (≈ 123 µM); MIC [19]: 16 µg/mL (≈ 30.9 µM)
CC(C)(C)OC(=O)N1OC2CCC1C21CCN(c2ccc(N3C[C@H](COS(C)(=O)=O)OC3=O)cc2F)CC1 (stereo partly drawn)	118 µM	67.4 µM	–	–	–	–	–	–	–	–	–	–
CC(C)(C)OC(=O)N1OC2CCC1C21CCN(c2ccc(N3C[C@H](CO)OC3=O)cc2F)CC1 (stereo partly drawn)	97 µM	> 128 µM	23.5 mm	30 mm	22 mm	0 mm	28 mm	0 mm	22 mm	24 mm	0 mm	MIC [3]: > 34 µg/mL; CC50 [5]: > 100 µM; Ratio [11]: >2; Ratio [13]: >2; MIC [14]: > 64 µg/mL; MIC [17]: > 64 µg/mL; diameter of the inhibition zone (DIZ) [21]: 30 mm; MIC [19]: 32 µg/mL (≈ 67 µM)
CC(=O)NC[C@H]1CN(c2ccc(N3CCOCC3)c(F)c2)C(=O)O1 [LINEZOLID]	–	0.4 µM	–	–	–	–	–	–	–	–	–	–
CC(=O)NC[C@H]1CN(c2ccc(N3CCC4(CC3)C(O)CCC4NC(=O)OC(C)(C)C)c(F)c2)C(=O)O1 (stereo partly drawn)	> 128 µM	> 128 µM	14 mm	13 mm	15 mm	0 mm	19 mm	0 mm	–	14 mm	0 mm	diameter of the inhibition zone (DIZ) [16]: 16 mm; diameter of the inhibition zone (DIZ) [22]: 18 mm; diameter of the inhibition zone (DIZ) [23]: 18 mm
CCCC(=O)OC[C@H]1CN(c2ccc(N3CCC4(CC3)C3CCC4N(C(=O)OC(C)(C)C)O3)c(F)c2)C(=O)O1 (stereo partly drawn)	19.2 µM	29.2 µM	–	–	–	–	–	–	–	–	–	–
CC(C)(C)OC(=O)N1OC2CCC1C21CCN(c2ccc(N)cc2F)CC1 (stereo not drawn)	> 128 µM	> 128 µM	–	–	–	–	–	–	–	–	–	–
CC(C)(C)OC(=O)N1OC2CCC1C21CCN(c2ccc(N3C[C@H](CN)OC3=O)cc2F)CC1 (stereo partly drawn)	–	–	12 mm	–	–	0 mm	–	–	10 mm	–	10 mm	diameter of the inhibition zone (DIZ) [7]: 18 mm; diameter of the inhibition zone (DIZ) [24]: 14 mm; diameter of the inhibition zone (DIZ) [25]: 25 mm; diameter of the inhibition zone (DIZ) [22]: 14 mm; diameter of the inhibition zone (DIZ) [26]: 13 mm; diameter of the inhibition zone (DIZ) [27]: Active
